According to ChEMBL document CHEMBL1649302, “New small-molecule inhibitor class targeting human immunodeficiency virus type 1 virion maturation” (Antimicrob Agents Chemother, 2009):
pEC50: −log10 of the molar value. Activity calls are given as the source filed them. The rule behind the calls is not given here.

Experiments:
[1] = system: Human immunodeficiency virus 1; assay: Antiviral activity HIV1 93BR029 infected in human PBMC after 7 days by scintillation counting; format: functional, organism-based; conditions: Human immunodeficiency virus 1, 93BR029, 168 h
How it was run: (§1)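 PBMCs came from buffy coats pooled from 3–4 seronegative donors, were PHA-stimulated (1.5 μg/ml, 3 days) and frozen. Thawed cells were infected 1 h at 37°C with virus input set by TCID50, then pelleted and resuspended in IL-2 (10 ng/ml). They were plated at 4 × 10⁵ cells/ml onto compounds for 7 days at 37°C. Supernatant RT activity was measured by Quan-T-RT scintillation assay.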

[2] = system: Human immunodeficiency virus 1; assay: Antiviral activity HIV1 92HT596 infected in human PBMC after 7 days by scintillation counting; format: functional, organism-based; conditions: Human immunodeficiency virus 1, 92HT596, 168 h; how it was run: as §1
[3] = Therapeutic index, ratio of CC50 for human PBMC to EC50 for HIV1 92TH026 infected in human PBMC; conditions: read-out: TI
How it was run: (§2)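 PHA-stimulated (4 μg/ml, 48 to 72 h) PBMCs pooled from at least two seronegative donors, kept with 20 U/ml IL-2, plated at 5 × 10⁴ cells/well. Infected with clinical isolate (final MOI ≅0.1) alongside nine compound concentrations in triplicate wells, 7 days. Supernatant reverse transcriptase activity measured. TI is mean PBMC CC50 divided by mean EC50.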

[4] = system: Human immunodeficiency virus 1; assay: Antiviral activity against HIV1 NL4-3 infected in HEK293 cells assessed as inhibition of viral p24 antigen production after 72 hrs
[5] = Therapeutic index, ratio of CC50 for human PBMC to EC50 for HIV1 92BR017 infected in human PBMC; conditions: read-out: TI
How it was run: (§3)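 Frozen PHA-stimulated (1.5 μg/ml, 3 days) buffy-coat PBMCs pooled from three or four seronegative donors. Infected with a TCID50-based virus input per 10⁶ cells for 1 h at 37°C, then pelleted and resuspended in 10 ng/ml IL-2. Plated at 4 × 10⁵ cells/ml on compound dilutions for 7 days at 37°C. Supernatant RT measured by Quan-T-RT. TI is mean CC50 divided by mean EC50.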

[6] = system: Human immunodeficiency virus 1; assay: Antiviral activity HIV1 92BR004 infected in human PBMC after 7 days by scintillation counting; format: functional, organism-based; conditions: Human immunodeficiency virus 1, 92BR004, 168 h; how it was run: as §1
[7] = Therapeutic index, ratio of CC50 for human MT2 cells to EC50 for HIV1 92HT594 infected in human MT2 cells; format: cell-based; conditions: read-out: TI
How it was run: (§4)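 TI was the mean CC50 (XTT, uninfected MT-2) divided by the mean EC50, determined for each cell line in each experiment.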

[8] = system: Human immunodeficiency virus 1; assay: Antiviral activity HIV1 96USHIPS7 infected in human PBMC after 7 days by scintillation counting; format: functional, organism-based; conditions: Human immunodeficiency virus 1, 96USHIPS7, 168 h
How it was run: (§5)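 Fresh PBMCs from HIV/HBV-seronegative donors were PHA-stimulated (4 μg/ml, 48–72 h) and kept with IL-2 (20 U/ml), with at least two donors pooled. Cells were seeded at 5 × 10⁴/well and infected (final MOI ≅0.1) with nine compound concentrations in triplicate wells. After 7 days, reverse transcriptase activity was measured in cell-free supernatant.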

[9] = Therapeutic index, ratio of CC50 for human PBMC to EC50 for HIV1 CMU06 infected in human PBMC; conditions: read-out: TI; how it was run: as §3
[10] = system: Human immunodeficiency virus 1; assay: Antiviral activity against HIV1 92HT594 infected in human MT2 cells assessed as inhibition of viral p24 antigen production after 5 days; format: functional, organism-based; conditions: Human immunodeficiency virus 1, 92HT594, MT2, 120 h
How it was run: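 PM1 cells (NL4-3, Ba-L) or MT-2 cells (92HT594, 92HT599) were infected at MOI 0.16 for 2 h and washed. They were plated at 1 × 10⁴ cells/well (2 × 10⁵/ml) onto half-log compound dilutions. Supernatant p24 was quantified by ELISA at day 5. EC50 was the concentration giving a 50% decrease versus infected, compound-free cells.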

[11] = system: Human immunodeficiency virus 1; assay: Antiviral activity HIV1 91US056 infected in human PBMC after 7 days by scintillation counting; format: functional, organism-based; conditions: Human immunodeficiency virus 1, 91US056, 168 h; how it was run: as §5
[12] = Therapeutic index, ratio of CC50 for human MT2 cells to EC50 for HIV1 92HT599 infected in human MT2 cells; format: cell-based; conditions: read-out: TI; how it was run: as §4
[13] = system: Human immunodeficiency virus 1; assay: Antiviral activity HIV1 93BR021 infected in human PBMC after 7 days by scintillation counting; format: functional, organism-based; conditions: Human immunodeficiency virus 1, 93BR021, 168 h; how it was run: as §5
[14] = system: Human immunodeficiency virus 1; assay: Antiviral activity HIV1 92BR026 infected in human PBMC after 7 days by scintillation counting; format: functional, organism-based; conditions: Human immunodeficiency virus 1, 92BR026, 168 h
[15] = system: Human immunodeficiency virus 1; assay: Antiviral activity against HIV1 NL4-3 infected in HEK293 cells assessed as decrease in virus production at 2 times EC90 after 72 hrs by beta-galactosidase reporter gene assay; format: functional
[16] = Therapeutic index, ratio of CC50 for human PM1 cells to EC50 for HIV1 NL4-3 infected in human PM1 cells; format: cell-based; conditions: read-out: TI
How it was run: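 PM1 cells infected at MOI 0.16 for 2 h, washed, then seeded at 1 × 10⁴ cells/well on half-log compound dilutions. After 5 days, supernatant p24 antigen was quantified by ELISA kit. EC50 is the concentration halving p24 versus infected untreated cells. CC50 was measured in PM1 cells by XTT formazan at 450 nm. TI is CC50 divided by EC50.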

[17] = Therapeutic index, ratio of CC50 for human PBMC to EC50 for HIV1 92BR014 infected in human PBMC; conditions: read-out: TI; how it was run: as §2
[18] = system: Human immunodeficiency virus 1; assay: Antiviral activity HIV1 92HT599 infected in human PBMC after 7 days by scintillation counting; format: functional, organism-based; conditions: Human immunodeficiency virus 1, 92HT599, 168 h; how it was run: as §1
[19] = Therapeutic index, ratio of CC50 for human PBMC to EC50 for HIV1 91US005 infected in human PBMC; conditions: read-out: TI
How it was run: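 TI was the mean PBMC CC50 divided by the mean EC50 from the 7-day PBMC reverse transcriptase assay.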

[20] = system: Human immunodeficiency virus 1; assay: Antiviral activity against HIV1 NL4-3 infected in human HeLa cells assessed as decrease in single-cycle viral infection after 72 hrs by beta-galactosidase reporter gene assay; format: functional, organism-based; conditions: Human immunodeficiency virus 1, NL4-3, HeLa
How it was run: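 HeLa CD4 LTR/beta-Gal cells (1 × 10⁴/well, DMEM + 10% FBS) were pre-dosed with half-log compound dilutions. They were infected at MOI 0.03 with single-cycle NL4-3 reporter virus made by cotransfecting HEK 293 cells with pNL4-3deltaEnv and an NL4-3 envelope vector. EC50 is from beta-gal reporter activity relative to infected untreated cells, across three experiments.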

[21] = system: Human immunodeficiency virus 1; assay: Antiviral activity HIV1 92BR014 infected in human PBMC after 7 days by scintillation counting; format: functional, organism-based; conditions: Human immunodeficiency virus 1, 92BR014, 168 h; how it was run: as §5
[22] = system: Human immunodeficiency virus 1; assay: Antiviral activity HIV1 92BR030 infected in human PBMC after 7 days by scintillation counting; format: functional, organism-based; conditions: Human immunodeficiency virus 1, 92BR030, 168 h; how it was run: as §5
[23] = system: Human immunodeficiency virus 1; assay: Antiviral activity HIV1 92TH026 infected in human PBMC after 7 days by scintillation counting; format: functional, organism-based; conditions: Human immunodeficiency virus 1, 92TH026, 168 h; how it was run: as §5
[24] = system: Human immunodeficiency virus 1; assay: Antiviral activity HIV1 92US076 infected in human PBMC after 7 days by scintillation counting; format: functional, organism-based; conditions: Human immunodeficiency virus 1, 92US076, 168 h; how it was run: as §5

## CC(C)(C)c1ccc(C(Cn2cccc(C(F)(F)F)c2=O)NC2Cc3ccccc3C2)cc1 (centres undefined)
[1]
  pEC50: 6.24
[2]
  pEC50: 6.49
[3]
  selectivity ratio: < 1
[4]
  inhibition: inactive
[5]
  selectivity ratio: 142
[6]
  pEC50: 6.48
[7]
  selectivity ratio: 79
[8]
  pEC50: < 4.77
[9]
  selectivity ratio: 14
[10]
  pEC50: 6.62
[11]
  pEC50: < 4.77
[12]
  selectivity ratio: 90
[13]
  pEC50: 7.40
[14]
  pEC50: < 4.77
[15]
  inhibition (INH): 92%
[16]
  selectivity ratio: 633
[17]
  selectivity ratio: 2
[18]
  pEC50: 5.85
[19]
  selectivity ratio: < 1
[20]
  pEC50: < 5.00
[21]
  pEC50: 5.15
[22]
  pEC50: < 4.77
[23]
  pEC50: < 4.77
[24]
  pEC50: 8.15
